According to ChEMBL document CHEMBL1121802, “Imine analogues of tricyclic antidepressants” (1981):

How the values were obtained:
Type in all cases: functional
Mus musculus [1] = experiment: The effect on 24-hour mortality in mice following oral administration
Mus musculus [2] = experiment: The effect on ataxia in mice following oral administration
Outline: (§1)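 Observed at 0.5, 2, 5 and 24 h for ataxia (abnormal gait/imprecise movement), pupil diameter (dissecting microscope, 20×, micrometer), excitement (spontaneous running/jumping) and electroshock protection (corneal electrodes at 2 and 5 h). ED50 by Thompson method.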

Mus musculus [3] = experiment: The effect on electroshock protection in mice following oral administration; outline: as §1
Mus musculus [4] = experiment: The effect on excitement was measured in mice following oral administration; outline: as §1
Mus musculus [5] = experiment: Effect on pupil dilation was measured in mice upon oral administration; outline: as §1
Mus musculus [6] = experiment: Compound was tested for antidepressant activity by determining the reversal of tetrabenazine-induced ptosis upon oral administration; 26-122
Outline: (§2)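 Mice given test drug orally; 30 min later challenged with tetrabenazine (methanesulfonate) 32 mg/kg ip in 0.05 M KCl pH 2.0. Scored 1 h after test drug for exploratory activity and ptosis; ptosis antagonism = lid closure <50% in both eyes exactly 2 s after placing mouse facing observer. ED50 calculated by Thompson method.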

Mus musculus [7] = experiment: Compound was tested for antidepressant activity by determining the decreased exploratory activity in mice upon oral administration; 39-238; outline: as §2
Mus musculus [8] = experiment: Antidepressant activity by determining the reversal of tetrabenazine-induced ptosis upon oral administration; outline: as §2
Mus musculus [9] = experiment: Compound was tested for antidepressant activity by determining the decreased exploratory activity in mice upon oral administration; outline: as §2
Mus musculus [10] = experiment: Compound was tested for antidepressant activity by determining the reversal of tetrabenazine-induced ptosis upon oral administration; 10-57; outline: as §2
Mus musculus [11] = experiment: Compound was tested for antidepressant activity by determining the decreased exploratory activity in mice upon oral administration; 22-53; outline: as §2
Mus musculus [12] = experiment: Compound was tested for antidepressant activity by determining the reversal of tetrabenazine-induced ptosis upon oral administration; 0.17-0.37; outline: as §2
Mus musculus [13] = experiment: Compound was tested for antidepressant activity by determining the decreased exploratory activity in mice upon oral administration; 0.4-1.1; outline: as §2
Mus musculus [14] = experiment: Antidepressant activity by determining the decreased exploratory activity in mice upon oral administration; outline: as §2
Mus musculus [15] = experiment: Compound was tested for antidepressant activity by determining the reversal of tetrabenazine-induced ptosis upon oral administration; 2.2-6.2; outline: as §2
Mus musculus [16] = experiment: Compound was tested for antidepressant activity by determining the decreased exploratory activity in mice upon oral administration; 9.2-17; outline: as §2
Mus musculus [17] = experiment: Compound was tested for antidepressant activity by determining the reversal of tetrabenazine-induced ptosis upon oral administration; 6-21; outline: as §2
Mus musculus [18] = experiment: Compound was tested for antidepressant activity by determining the decreased exploratory activity in mice upon oral administration; 16-31; outline: as §2
Mus musculus [19] = experiment: Compound was tested for antidepressant activity by determining the reversal of tetrabenazine-induced ptosis upon oral administration; 0.3-1.2; outline: as §2
Mus musculus [20] = experiment: Compound was tested for antidepressant activity by determining the decreased exploratory activity in mice upon oral administration; 1.2-5.5; outline: as §2
Mus musculus [21] = experiment: Compound was tested for antidepressant activity by determining the reversal of tetrabenazine-induced ptosis upon oral administration; 0.9-3.3; outline: as §2
Mus musculus [22] = experiment: Compound was tested for antidepressant activity by determining the reversal of tetrabenazine-induced ptosis upon oral administration; 0.8-2.6; outline: as §2
Mus musculus [23] = experiment: Compound was tested for antidepressant activity by determining the decreased exploratory activity in mice upon oral administration; 4.1-12; outline: as §2
Mus musculus [24] = experiment: Compound was tested for antidepressant activity by determining the reversal of tetrabenazine-induced ptosis upon oral administration; 2.7-5.1; outline: as §2
Mus musculus [25] = experiment: Compound was tested for antidepressant activity by determining the decreased exploratory activity in mice upon oral administration; 7.9-16; outline: as §2

## CN(C)CCC/N=C1\c2ccccc2CN(C)c2ccccc21
Mus musculus [1]
  ED50: 20 mg/kg
Mus musculus [2]
  ED50: 200 mg/kg
Mus musculus [3]
  ED50: > 324 mg/kg
Mus musculus [4]
  ED50: > 324 mg/kg
Mus musculus [5]
  ED50: 100 mg/kg
Mus musculus [6]
  ED50: 56 mg/kg
Mus musculus [7]
  ED50: 96 mg/kg

## CN(C)CCC=C1c2ccccc2COc2ccccc21 [DOXEPIN]
Mus musculus [1]
  ED50: 232 mg/kg
Mus musculus [2]
  ED50: 23 mg/kg
Mus musculus [8]
  ED50: 5.9 mg/kg
Mus musculus [9]
  ED50: 27 mg/kg
Mus musculus [3]
  ED50: 62 mg/kg
Mus musculus [4]
  ED50: > 324 mg/kg
Mus musculus [5]
  ED50: 56 mg/kg

## CN(C)CCCN=C1c2ccccc2CCc2ccccc21
Mus musculus [1]
  ED50: 36 mg/kg
Mus musculus [2]
  ED50: 60 mg/kg
Mus musculus [10]
  ED50: 24 mg/kg
Mus musculus [3]
  ED50: > 324 mg/kg
Mus musculus [4]
  ED50: > 324 mg/kg
Mus musculus [5]
  ED50: 20 mg/kg
Mus musculus [11]
  ED50: 34 mg/kg

## CN(C)CCN=C1c2ccccc2C2CC2c2ccccc21 (centres undefined)
Mus musculus [1]
  ED50: > 324 mg/kg
Mus musculus [2]
  ED50: 20 mg/kg
Mus musculus [12]
  ED50: 0.25 mg/kg
Mus musculus [13]
  ED50: 0.7 mg/kg
Mus musculus [3]
  ED50: > 324 mg/kg
Mus musculus [4]
  ED50: 60 mg/kg
Mus musculus [5]
  ED50: 20 mg/kg

## c1ccc2c(c1)C(=NCCN1CCCC1)c1ccccc1C1CC21 (centres undefined)
Mus musculus [1]
  ED50: 300 mg/kg
Mus musculus [2]
  ED50: 60 mg/kg
Mus musculus [8]
  ED50: > 125 mg/kg
Mus musculus [14]
  ED50: > 125 mg/kg
Mus musculus [3]
  ED50: 200 mg/kg
Mus musculus [4]
  ED50: > 324 mg/kg
Mus musculus [5]
  ED50: 7 mg/kg

## CN(C)CCN=C1c2ccccc2C2C(c3ccccc31)C2(F)F (centres undefined)
Mus musculus [1]
  ED50: > 324 mg/kg
Mus musculus [2]
  ED50: 60 mg/kg
Mus musculus [15]
  ED50: 3.7 mg/kg
Mus musculus [16]
  ED50: 12.5 mg/kg
Mus musculus [3]
  ED50: 200 mg/kg
Mus musculus [4]
  ED50: > 324 mg/kg
Mus musculus [5]
  ED50: 200 mg/kg

## CN(C)CCC/N=C1\c2ccccc2CSc2ccccc21
Mus musculus [1]
  ED50: 60 mg/kg
Mus musculus [2]
  ED50: 60 mg/kg
Mus musculus [8]
  ED50: > 81 mg/kg
Mus musculus [14]
  ED50: 81 mg/kg
Mus musculus [3]
  ED50: > 324 mg/kg
Mus musculus [4]
  ED50: > 324 mg/kg
Mus musculus [5]
  ED50: 60 mg/kg

## CN(C)CC/N=C1\c2ccccc2CN(C)c2ccccc21
Mus musculus [1]
  ED50: 60 mg/kg
Mus musculus [2]
  ED50: 60 mg/kg
Mus musculus [17]
  ED50: 11 mg/kg
Mus musculus [3]
  ED50: 200 mg/kg
Mus musculus [4]
  ED50: > 324 mg/kg
Mus musculus [5]
  ED50: 60 mg/kg
Mus musculus [18]
  ED50: 22 mg/kg

## CN(C)CCC/N=C1\c2ccccc2CS(=O)(=O)c2ccccc21
Mus musculus [1]
  ED50: 20 mg/kg
Mus musculus [2]
  ED50: 200 mg/kg
Mus musculus [8]
  ED50: > 125 mg/kg
Mus musculus [14]
  ED50: > 125 mg/kg
Mus musculus [3]
  ED50: > 324 mg/kg
Mus musculus [4]
  ED50: > 324 mg/kg
Mus musculus [5]
  ED50: 20 mg/kg

## CNCCN=C1c2ccccc2C2CC2c2ccccc21 (centres undefined)
Mus musculus [1]
  ED50: 300 mg/kg
Mus musculus [2]
  ED50: 36 mg/kg
Mus musculus [19]
  ED50: 0.6 mg/kg
Mus musculus [20]
  ED50: 2.6 mg/kg
Mus musculus [3]
  ED50: 300 mg/kg
Mus musculus [4]
  ED50: > 324 mg/kg
Mus musculus [5]
  ED50: 60 mg/kg

## CC(=O)N1Cc2ccccc2/C(=N\CCN(C)C)c2ccccc21
Mus musculus [1]
  ED50: > 324 mg/kg
Mus musculus [2]
  ED50: 100 mg/kg
Mus musculus [8]
  ED50: > 125 mg/kg
Mus musculus [14]
  ED50: > 125 mg/kg
Mus musculus [3]
  ED50: > 324 mg/kg
Mus musculus [4]
  ED50: > 324 mg/kg
Mus musculus [5]
  ED50: 200 mg/kg

## CN(C)CCCN1c2ccccc2CCc2ccccc21 [IMIPRAMINE]
Mus musculus [1]
  ED50: 305 mg/kg
Mus musculus [2]
  ED50: 62 mg/kg
Mus musculus [8]
  ED50: 0.9 mg/kg
Mus musculus [9]
  ED50: 2.2 mg/kg
Mus musculus [3]
  ED50: 209 mg/kg
Mus musculus [4]
  ED50: > 324 mg/kg
Mus musculus [5]
  ED50: 198 mg/kg

## CN(C)CCCN=C1c2ccccc2C2CC2c2ccccc21 (centres undefined)
Mus musculus [1]
  ED50: 200 mg/kg
Mus musculus [2]
  ED50: 12 mg/kg
Mus musculus [21]
  ED50: 1.7 mg/kg
Mus musculus [14]
  ED50: > 81 mg/kg
Mus musculus [3]
  ED50: > 324 mg/kg
Mus musculus [4]
  ED50: > 324 mg/kg
Mus musculus [5]
  ED50: 12 mg/kg

## CCN(CC)CCN=C1c2ccccc2C2CC2c2ccccc21 (centres undefined)
Mus musculus [1]
  ED50: 200 mg/kg
Mus musculus [2]
  ED50: 36 mg/kg
Mus musculus [22]
  ED50: 1.4 mg/kg
Mus musculus [3]
  ED50: 100 mg/kg
Mus musculus [4]
  ED50: > 324 mg/kg
Mus musculus [5]
  ED50: 36 mg/kg
Mus musculus [23]
  ED50: 6.9 mg/kg

## CN(C)CCN=C(c1ccccc1)c1ccccc1
Mus musculus [1]
  ED50: > 324 mg/kg
Mus musculus [2]
  ED50: 36 mg/kg
Mus musculus [8]
  ED50: > 81 mg/kg
Mus musculus [14]
  ED50: > 81 mg/kg
Mus musculus [3]
  ED50: > 200 mg/kg
Mus musculus [4]
  ED50: > 324 mg/kg
Mus musculus [5]
  ED50: > 324 mg/kg

## CN(C)CCNC1c2ccccc2CCc2ccccc21
Mus musculus [1]
  ED50: 200 mg/kg
Mus musculus [2]
  ED50: 20 mg/kg
Mus musculus [8]
  ED50: > 125 mg/kg
Mus musculus [9]
  ED50: > 125 mg/kg
Mus musculus [3]
  ED50: 60 mg/kg
Mus musculus [4]
  ED50: > 324 mg/kg
Mus musculus [5]
  ED50: 20 mg/kg

## CN(C)CC/N=C1\c2ccccc2C2CC2c2ccc(Cl)cc21 (centres undefined)
Mus musculus [1]
  ED50: 200 mg/kg
Mus musculus [2]
  ED50: 20 mg/kg
Mus musculus [24]
  ED50: 3.7 mg/kg
Mus musculus [3]
  ED50: 200 mg/kg
Mus musculus [4]
  ED50: 60 mg/kg
Mus musculus [5]
  ED50: 12 mg/kg
Mus musculus [25]
  ED50: 11.2 mg/kg
